The text below walks through data of paper PMC8355823 (Toxicology Reports, 2021).

Read-outs that look alike come from different tables or passages of the source.

For data set [1], the system named is ES-D3 embryoid bodies. Put plainly: Total protein measurements of EBs. It is filed as cell-based, murine. The conditions noted are these: Mus musculus, 168 h, read-out: Protein level (EC50); day 7. A digest of the protocol:
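Differentiation run without LIF. Hanging drops kept 3 days, then exposure to test compound during EB culture. On differentiation day 7, 24 EBs per condition were pooled, dissociated at 37 °C for 3 min, washed in PBS and permeabilised in 1% Triton X-100 for 5 min. Protein measured by Micro BCA in triplicate. EC50 taken from an exponential concentration-response fit with 90% BMCL-BMCU.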

The test system of a further data set is ES-D3 cells. Put plainly: Cell viability assay. The note with it: Mus musculus, 120 h, read-out: Viability (IC50). It is filed as cell-based, murine. A digest of the protocol: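 ES-D3 cells plated at 500/well in LIF-containing medium and settled 2 h at 37 °C, 5% CO2. Exposed in six replicates to test compound, 0.25% DMSO vehicle, or penicillin G and 5-fluorouracil controls. Medium renewed at the same final concentrations after 3 days, then 2 more days. CellTiter-Blue added for 2 h; fluorescence read at 544/590 nm and expressed as % of DMSO. n = 3 experiments. IC50 taken from an exponential concentration-response fit with 90% BMCL-BMCU.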

Another data set has as its system rats. The note with it: cited from earlier work.
The next data set has as its system zebrafish. The conditions noted are these: cited from earlier work.
Data set [2] deals with ES-D3 embryoid bodies. Put plainly: Embryoid body. It is filed as cell-based, murine. The conditions noted are these: Mus musculus, read-out: EB area (EC50); day 7. A digest of the protocol:
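Differentiation run without LIF. Hanging drops kept 3 days, then EBs moved to exposure medium for 2 days, then placed singly in 24-well plates with exposure medium. On differentiation day 7, each EB was imaged by bright field at 4x and its border traced to give area. Mean area of 24 EBs per condition was used. EC50 taken from an exponential concentration-response fit with 90% BMCL-BMCU.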

The subject of a further data set is rabbits. The conditions noted are these: cited from earlier work.
The test system of data set [3] is ES-D3 embryoid bodies. Put plainly: Gene expression analysis. The note with it: after 24 h exposure, day 4. It is filed as cell-based, murine. A digest of the protocol:
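EBs differentiated to day 4 with 24 h exposure to test compound or 0.25% DMSO. 7–8 EB samples from two independent experiments. RNA isolated with a DNase step; quality accepted at 260/280 of 1.9–2.2 and RIN >8.2. TaqMan real-time PCR: 95 °C for 20 s, then 40 cycles of 95 °C 3 s and 60 °C 30 s. Values by ΔΔCt against mean Hprt1/Gusb/Polr2a. One-way ANOVA with Sidak test (p < 0.05) versus control.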

As a reminder, the EC50 is the midpoint of the concentration-response curve. As a reminder, the IC50 is the midpoint of a concentration-inhibition curve.

Regarding `CCOP(=S)(OCC)Oc1nc(Cl)c(Cl)cc1Cl` [Chlorpyrifos], in the data set on ES-D3 embryoid bodies [1], the EC50 turned out to be 92 µM. Moreover, the IC50 in the data set on ES-D3 cells is 85.7 µM. Besides, in the data set with rats (exposure of pregnant rats), the “Degenerated neurons in the cerebellum of the offspring” value is recorded as “increased degenerated neurons” and the “Numbers of Purkinje cells in the offspring” value was “reduced numbers of Purkinje cells”. For the same molecule, the Psychobiological development entry in the data set with rats (neonatal rats, dams exposed to 1 mg/kg per os) was “delay in psychobiological development”. In addition, in the data set with rats (neonatal rats), the “Acetylcholine esterase (AChE)” value is recorded as “reductions” and the Muscarinic receptors entry is reported as “dose-dependent decrease”. Also, in the data set on rats (rats, maternally toxic doses of 25 mg/kg per day), the Malformations entry was “multiple malformations”. The Cardiac-related developmental defects result with zebrafish (zebrafish) was “pericardial oedema”. Also, in the data set on ES-D3 embryoid bodies [2], the EC50 was found to be 139 µM.

Take `CCOC(=O)CC(SP(=S)(OC)OC)C(=O)OCC` (stereo not shown) [Malathion, malathion]: the EC50 is 80.2 µM in the data set on ES-D3 embryoid bodies [1] and 72 µM with ES-D3 embryoid bodies [2]. Also, the Fetotoxicity and teratogenicity entry in the data set on rabbits is recorded as “neither fetotoxic nor teratogenic”. Moreover, in the data set with ES-D3 cells, the IC50 turned out to be 49.4 µM. The Cardiac-related developmental defects entry in the data set with zebrafish (zebrafish) was “bradycardia and a reduced heart rate”.

On to `O=P(Oc1ccccc1)(Oc1ccccc1)Oc1ccccc1` [Triphenyl phosphate, triphenyl phosphate], for which, in the data set with ES-D3 embryoid bodies [3], the “Myh6 gene expression (late cardiomyocyte differentiation marker)” value is reported as “not expressed yet”. Further, the EC50 in the data set on ES-D3 embryoid bodies [1] is 108 µM; in the data set on ES-D3 embryoid bodies [2], 120 µM. The IC50 in the data set with ES-D3 cells is 61.4 µM. In addition, the Fetotoxicity and teratogenicity result in the data set with rats (rats) is on record as “neither fetotoxic nor teratogenic”. Further, the Cardiac-related developmental defects result with zebrafish (zebrafish model) is “impaired cardiac looping and function”. Also, in the data set with zebrafish (zebrafish), the Cardiac effects entry was “impairments in cardiac looping and function defects”.
